Screens deposited in PubChem BioAssay by several laboratories.
NR2E3 ag-1: NR2E3 (human) agonism; Q9Y5X4; GST-NR2E3/biotin-RetCOR TR-FRET, 1536-well; inhibition of corepressor binding, % at 4.78 µM; 320,000 compounds, 0.12% hits;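 active means percent inhibition above the cutoff of mean plus 3 SD of all tested compounds, set per screening campaign, cut at about 20% in these data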;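 further: 0% = DMSO wells and 100% = biotin wells as full block of FRET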
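Material: NR2E3–RetCOR corepressor complex / Incubation: Compound–protein incubation for 5 h at 4 °C / Dosing: compound at 4.8 µM, single dose / Detection: time-resolved FRET / Benchmarks: high control biotin, low control 0.6% DMSO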
SMARCA2 activ: activators of SMARCA2 function. MG213 cells, MMTV-luciferase reporter, dexamethasone, overnight. AID 652017. activation, % at 9.1 µM. 370,000 compounds, 1% hits; in the data active means activation above about 7.8%;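 further: 0% = vehicle wells and 100% = reference activator wells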
JMJD2C inh: inhibitors of human GASC-1 (JMJD2C) demethylase. Q9H3R0. GST-JMJD2C(1-420) H3K9me3 demethylation, DELFIA europium. inhibition, % at 2.35 µM. 330,000 compounds, 0.069% hits. AID 2099;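 active means more than half of a compound's replicate wells show inhibition beyond 50%, single wells judged on their own value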;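 further: signal counts dimethyl H3K9 product captured on neutravidin plate; 0% = median of DMSO wells and 100% = 0.3 times that DMSO median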
Target sequence (Q9H3R0 1-420 limits assumed): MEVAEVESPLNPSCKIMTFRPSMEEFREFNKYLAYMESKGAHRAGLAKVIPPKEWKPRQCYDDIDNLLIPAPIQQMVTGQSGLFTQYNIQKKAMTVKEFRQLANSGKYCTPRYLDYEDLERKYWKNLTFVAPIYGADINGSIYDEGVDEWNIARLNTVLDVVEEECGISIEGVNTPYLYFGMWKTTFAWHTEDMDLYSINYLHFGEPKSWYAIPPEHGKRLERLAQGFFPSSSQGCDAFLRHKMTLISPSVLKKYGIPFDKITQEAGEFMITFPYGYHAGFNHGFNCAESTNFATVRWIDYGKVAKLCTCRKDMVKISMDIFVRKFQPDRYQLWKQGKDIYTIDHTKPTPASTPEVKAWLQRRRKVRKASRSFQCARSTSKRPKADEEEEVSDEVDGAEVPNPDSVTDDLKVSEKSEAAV
NR2E3 ag-2: activates human NR2E3 receptor; inhibition of corepressor binding, % at 3.98 µM; AID 602229; CHO-S Gal4-NCOR/VP16-NR2E3 two-hybrid, luciferase; 360,000 compounds, 0.35% hits; Q9Y5X4;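 active means inhibition above the mean of all tested compounds plus 3 SD, cut at about 70% in these data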;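 further: 0% = DMSO with NR2E3 transfected cells and 100% = cells lacking NR2E3 construct; higher means lower luciferase signal from less NR2E3 corepressor binding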
DAX1 inh-1: blocks DAX1 repression of SF-1 activated StAR promoter | HEK293T StAR-luciferase reporter, SF-1/DAX-1 repression relief | inhibition, % at 6.8 µM | 370,000 compounds, 1.1% hits | AID 652010;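 active means inhibition above the mean over all tested compounds plus 3 SD, cut at about 3.6% in these data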;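 further: 0% = DAX-1 cells with DMSO and 100% = cells lacking DAX-1 with DMSO; higher inhibition means more luminescence from relief of DAX-1 repression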
DAX1 inh-2: inhibits human nuclear receptor DAX1 | P51843 | HEK293 Gal4-DAX1 luciferase reporter, luminescence | inhibition, % at 6.75 µM | 340,000 compounds, 0.99% hits | AID 504766;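 active means inhibition above the mean over all tested compounds plus 3 SD, cut at about 4.2% in these data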;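 further: 0% = DAX1-transfected cells with DMSO and 100% = empty-vector control cells with DMSO; inhibition shows as a rise in luminescence from relieved DAX1 repression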
SMARCA2 act conf: confirmation of SMARCA2 (BRM) function activators. shares compounds with SMARCA2 activ. MG213 cells, MMTV-luciferase with dexamethasone, luminescence, overnight; MG213 cells expressing E1A, Rb sequestered; DMSO wells 0%, reference activator 100%. activation, % at 9.1 µM. 3,500 compounds, 30% hits. AID 652260;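 active means activation above its plate's cutoff, the mean activation of tested wells plus 3 SD, cut at about 7.9% in these data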
GAL4-VP16 Luc: GAL4-VP16 reporter activation counter-screen. shares compounds with SMARCA2 activ. HEK293 GAL4-VP16 pG5luc reporter, luciferase luminescence; scaled: DMSO wells 0%, SAHA wells 100%. activation, % at 9.1 µM. 3,500 compounds, 41% hits;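 active means activation above the solvent-only control well mean plus 3 SD, averaged across control plates, cut at about 5.2% in these data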
Starred values were filed as active, the others as inactive; / = no result given. An excerpt weighted towards active compounds, which were near 3.2% of everything screened.

SMILES	NR2E3 ag-1	SMARCA2 activ	JMJD2C inh	NR2E3 ag-2	DAX1 inh-1	DAX1 inh-2	SMARCA2 act conf	GAL4-VP16 Luc
CCCc1cn(-c2ccc3c(c2)[C@]2(CC(=O)N(C)C2c2ccccc2)C(=O)N3CC(C)C)nn1 (stereo partly drawn)	/	1	/	/	-1	/	/	/
CCC(=O)N1N=C(c2c(-c3ccccc3)c3cc(Cl)ccc3[nH]c2=O)CC1c1ccco1 (stereo not drawn)	-3	10*	-30	2	0	0	-3	0
Cc1ccc(-n2c(=O)c3ccc(C(=O)NCc4ccco4)cc3n(Cc3ccccc3C#N)c2=O)cc1	4	-2	2	-24	0	0	/	/
Oc1nc(Nc2cccc(Cl)c2)sc1/C=C1\C=Nc2ccccc21	1	-1	-1	-30	0	-1	/	/
Cn1c(N)c(C(=O)/C=C/c2ccccc2)c(=O)[nH]c1=O	1	12*	23	-86	1	2	8	9.4*
CCOC(=O)CC[C@H]1CC[C@]2(CCCN(C(=O)C(C)(C)C)C2)O1	/	0	/	/	0	/	/	/
Clc1ccccc1-c1nc2ccccc2[nH]1	-4	4	-3	-168	0	1	/	/
COc1cc(/C=C2\Oc3cc(O)ccc3C2=O)ccc1O	0	10*	/	-78	4.3*	7.4*	18*	10*
S=c1[nH]ncn1/N=C/c1ccc(N2CCOCC2)cc1	-2	9.2*	-5	-11	2	0	9.2*	11*
CCN1CCN(C(=S)c2ccc(Br)cc2)CC1	2	-2	6	6	1	0	/	/
O=C(Cc1cccs1)Nc1ccc(-c2nc3ccccc3[nH]2)cc1	3	8.8*	-13	-63	2	0	7	13*
O=C(Nc1ccc2nccnc2c1)Nc1ccccc1Cl	1	8.9*	12	-101	0	2	1	6.8*
CCCc1nc2oc3c(NCCCN(C)C)ncnc3c2c2c1CCCC2	2	19*	9	39	0	/	19*	1
Cc1cc(C)cc(CC(=O)N2CCC2(C)C(=O)NS(=O)(=O)c2cccc(F)c2)c1 (stereo not drawn)	/	-2	/	-13	-1	/	/	/
O=[N+]([O-])c1cccnc1NCCc1c[nH]c2ccccc12	-3	8.8*	-21	-119	1	4	13*	8.4*
O=C(CSc1nnc(NC2CC2)s1)c1ccc[nH]1	/	12*	3	-83	3	2	10*	7.3*
COc1ccc(CNC(=O)CCNS(=O)(=O)c2ccc3[nH]c(=O)oc3c2)cc1	/	-2	/	/	0	/	/	/
COc1ccccc1NC(=S)N(CCCN(C)C)Cc1cc2cc3c(cc2[nH]c1=O)OCO3	9	8.0*	4	-22	1	1	-1	0
Cc1ccccc1CCN(C(=O)CN1C(=O)c2ccccc2S1(=O)=O)C(C(=O)NCC1CCCO1)c1ccncc1 (stereo not drawn)	-3	9.0*	3	-5	0	-1	-1	1
O=C(NCc1cccnc1)Nc1ccc(Cl)c(Cl)c1	3	8.1*	1	-3	0	-1	1	3
COCCN1C(=O)C2=C(C1=O)C1N(C)c3ccccc3[C@@]13C[C@@H](CO)N(C(C)=O)C3=N2 (stereo partly drawn)	/	-1	/	/	0	/	/	/
O=C(COC(=O)c1ccccc1NCCO)Nc1ccc(S(=O)(=O)NC2=NCCCCC2)cc1	/	11*	/	-25	0	-1	0	1
CC1=NN(C(N)=S)C(=O)C1N=Nc1ccccc1[N+](=O)[O-] (stereo not drawn)	/	0	/	-1	-1	0	/	/
Cc1ccc(NC(=O)c2ccc(OC(=O)c3cc4ccccc4o3)cc2)cc1	0	9.1*	-1	-69	1	2	7	14*
COc1ccc(C(=O)C=Cc2ccc3c(c2)OCO3)cc1OC	/	10*	/	-21	0	0	12*	0
Cc1ccc(O)c(NC(=O)c2noc(C(C)C)c2[N+](=O)[O-])c1	-1	9.0*	-7	-59	0	2	6	1
O=C(CN1C(=O)c2ccccc2S1(=O)=O)c1ccc(F)cc1	2	-3	-17	19	-1	-5	/	/
